From PubChem BioAssay
Hits are enriched below; roughly 2.4% of the tested compounds scored in any of these assays.
Neddyl block = blocks human cullin neddylation; inhibition, % at 25 µM; AID 651699; TR-FRET cullin neddylation, biochemical; 360,000 tested, 0.58% active; P61081+Q13564; in the data active means inhibition above about 36%
TbMetRS inhib = blocks T. brucei methionyl-tRNA synthetase activity; purified T. brucei MetRS, ATP depletion, Kinase-Glo luminescence; inhibition, % at 11.9 µM; 360,000 tested, 0.4% active; AID 624268;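 active means inhibition above a per-plate cutoff of the control wells' mean inhibition plus 3 SD, cut at about 5.5% in these data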;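 further: 0% = DMSO wells median and 100% = median of wells with control inhibitor compound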
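Test system: purified T. brucei MetRS enzyme. Also added: ATP, methionine and E. coli bulk tRNA substrates. Compound: 11.9 µM single point. Schedule: 15 min enzyme-compound preincubation, 2 h reaction, 10 min detection, 25 °C. Signal: luciferase luminescence of residual ATP, Kinase-Glo. Evaluation: percent inhibition versus plate control medians. Controls: DMSO wells, low control.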
HNF4A DNA FP = change in binding of human HNF4 alpha to DNA | P41235 | HNF4a-FITC DNA binding, fluorescence polarization, 1 h | 360,000 tested, 0.3% active | activity change, % at 10 µM; in the data active means activity change above about 30%, passing the limit was not always enough
Rpn11 inh = blocks the human proteasome subunit Rpn11. O00487. human 26S proteasome, Ub4-pepOG fluorescence polarization; 20S core pre-blocked with epoxomicin. inhibition, % at 20 µM. 360,000 tested, 0.59% active;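 active means inhibition at 20 µM, scaled to each plate's controls, above about 33%, limit read from the data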
CSN deneddyl inh = inhibitors of human CSN-mediated cullin deneddylation; Purified CSN, SCF-Nedd8-OG deneddylation, fluorescence polarization; inhibition, % at 12.5 µM; 360,000 tested, 0.38% active; AID 651999;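 active means pattern-corrected inhibition above about 35%, with an unprinted fluorescence ratio check between 0.5 and 1.5, limit read from the data, passing the limit was not always enough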;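 further: 0% = enzyme with substrate and 100% = substrate without enzyme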
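Material: purified human Csn5 enzyme expressed in HEK293T cells / Medium: Tris buffer pH 7.5, NaCl, DTT, Tween-20, trehalose, ovalbumin / Compound dosing: 12.5 µM single point / Schedule: 90 min incubation of compound, enzyme and substrate at room temperature / Signal: fluorescence polarization of the substrate / Control set: no-enzyme wells high, enzyme-with-substrate wells low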
PREPL inh = inhibits the human prolyl oligopeptidase-like enzyme; 320,000 tested, 0.68% active; AID 2751; inhibition, % at 5.96 µM; recombinant PREPL, fluorescence polarization activity-based probe; in the data active means inhibition above about 43%;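 further: 0% = enzyme with DMSO and 100% = wells lacking enzyme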
Rpn11 confirm = Rpn11 inhibition confirmation, single concentration | shares compounds with Rpn11 inh | purified human 26S proteasome, Ub4-pepOG fluorescence polarization; proteasome pretreated with epoxomicin | inhibition, % at 20 µM | 1,900 tested, 29% active
MMP-2 counter-1 = blocks human MMP-2, flagging nonselective RPN11 hits; shares compounds with Rpn11 inh; recombinant MMP-2, FRET peptide cleavage fluorescence; inhibition, % at 20 µM; 1,900 tested, 4% active;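 further: human MMP-2 activated beforehand with APMA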
Target sequence (P08253 whole entry, looked up): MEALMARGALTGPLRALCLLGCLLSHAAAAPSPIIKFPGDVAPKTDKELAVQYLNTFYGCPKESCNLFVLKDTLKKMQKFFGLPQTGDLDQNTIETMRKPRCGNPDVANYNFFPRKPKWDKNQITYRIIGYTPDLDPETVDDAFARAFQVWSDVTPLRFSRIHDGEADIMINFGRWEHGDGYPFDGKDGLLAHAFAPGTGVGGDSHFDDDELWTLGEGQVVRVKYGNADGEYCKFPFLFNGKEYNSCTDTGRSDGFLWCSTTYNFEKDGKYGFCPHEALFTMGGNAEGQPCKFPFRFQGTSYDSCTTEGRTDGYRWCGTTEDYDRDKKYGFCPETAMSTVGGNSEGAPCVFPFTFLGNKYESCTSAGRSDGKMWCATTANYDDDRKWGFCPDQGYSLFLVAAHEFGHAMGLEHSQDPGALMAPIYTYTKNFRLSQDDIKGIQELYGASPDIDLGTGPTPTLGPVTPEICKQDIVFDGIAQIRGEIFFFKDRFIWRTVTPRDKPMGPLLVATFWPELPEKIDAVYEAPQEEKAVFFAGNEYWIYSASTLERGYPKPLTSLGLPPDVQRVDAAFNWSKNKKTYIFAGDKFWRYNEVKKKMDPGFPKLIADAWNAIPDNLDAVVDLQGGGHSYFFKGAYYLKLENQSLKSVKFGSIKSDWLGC
Thrombin FP = blocks bovine thrombin, flagging nonselective RPN11 hits. 1,900 tested, 13% active. inhibition, % at 20 µM. shares compounds with Rpn11 inh. AID 602333. bovine thrombin cleavage of Ub4-pepOG, fluorescence polarization;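 active means mean inhibition at least 40% at 20 µM, or signal 3 deviations below plate average, so some actives read negative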;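 further: plate controls were thrombin with DMSO for no effect and buffer wells lacking thrombin for full effect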
Tb MetRS conf = Trypanosoma brucei MetRS inhibition confirmed. shares compounds with TbMetRS inhib. T. brucei MetRS enzyme, luminescence (ATP depletion). inhibition, % at 11.9 µM. 1,400 tested, 93% active. AID 624412; in the data active means inhibition above about 7%
Jurkat cytotox = counter-screen for T. brucei MetRS inhibitors: Jurkat cell cytotoxicity; shares compounds with TbMetRS inhib; Jurkat cells viability, ATP luminescence; inhibition, % at 8.3 µM; 1,400 tested, 12% active; AID 624413; in the data active means inhibition above about 15%;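 further: 0% = vehicle and 100% = reference inhibitor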
Tb MetRS inh FP = T. brucei MetRS inhibition, orthogonal assay | shares compounds with TbMetRS inhib | purified T. brucei MetRS, fluorescence polarization | inhibition, % at 11.9 µM | 1,400 tested, 44% active | AID 651607; in the data active means inhibition above about 17%;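 further: 0% = vehicle wells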
CSN deneddyl val = Csn5 (human) deneddylation inhibition, single-concentration validation; 540 tested, 62% active; AID 720654; shares compounds with CSN deneddyl inh; inhibition, % at 16.6 µM; Csn5 deneddylation of SCF-Nedd8OG, fluorescence polarization, 90 min; in the data active means inhibition above about 50%;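 further: 0% = DMSO with enzyme and 100% = no enzyme wells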
MMP-2 counter-2 = counter-screen for CSN deneddylation inhibitors: human MMP-2 inhibition. recombinant MMP-2, FRET substrate fluorescence, 60 min. shares compounds with CSN deneddyl inh. 540 tested, 33% active. inhibition, % at 16.6 µM. AID 720655;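 active means corrected plate-normalized z-score of 5 or more, or -5 or less, or inhibition of 15% or more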;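 further: plate controls were DMSO wells with enzyme for no effect and buffer wells lacking MMP-2 for full effect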
Thrombin counter = thrombin (bovine) inhibition, counter-screen for CSN hits; shares compounds with CSN deneddyl inh; bovine thrombin cleavage of Ub4-pepOG, fluorescence polarization; inhibition, % at 16.6 µM; 540 tested, 49% active; AID 720656;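 active means inhibition at or above a set limit, with a fluorescence interference ratio between 0.5 and a set maximum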
Numbers without * were called inactive. Unless noted, no stated cut-off is given here; in the data, active means inhibition above about 40%; inactive means the rest.

`Cc1[nH]c2ccccc2c1/C=N/Nc1ccc([N+](=O)[O-])cc1` gave Neddyl block -36, TbMetRS inhib 9.6*, HNF4A DNA FP 68*, Rpn11 inh 119*, CSN deneddyl inh 49*, PREPL inh 5, Rpn11 confirm 83*, MMP-2 counter-1 -28, Thrombin FP 81*, Tb MetRS conf 12*, Jurkat cytotox 9, Tb MetRS inh FP 71*, CSN deneddyl val 75*, MMP-2 counter-2 5 and Thrombin counter 44*.
`O=C(O)CCCN1C(=O)/C(=C/c2ccc(-c3nc4ccccc4s3)o2)SC1=S` gave Neddyl block -43, TbMetRS inhib -1, HNF4A DNA FP 51*, Rpn11 inh 185*, CSN deneddyl inh 122*, PREPL inh 10, Rpn11 confirm 44*, MMP-2 counter-1 -16, Thrombin FP -64, MMP-2 counter-2 1 and Thrombin counter -13.
Screening CN1c2cccc3cccc(c23)N(C)C1c1cccs1 returned Neddyl block 17, TbMetRS inhib 0, HNF4A DNA FP 0, Rpn11 inh -6, CSN deneddyl inh -3 and PREPL inh -7.
Screening COc1ccc(CCn2c(N)c(C(=O)NCc3ccco3)c3nc4ccccc4nc32)cc1OC returned Neddyl block 21, TbMetRS inhib 1, HNF4A DNA FP 9, Rpn11 inh 45*, CSN deneddyl inh 38*, PREPL inh 14, Rpn11 confirm -8, MMP-2 counter-1 4, Thrombin FP -9, CSN deneddyl val 96*, MMP-2 counter-2 5 and Thrombin counter -15.
Screening O=C1/C(=C/c2ccc(O)c(O)c2)Oc2cc(O)ccc21 returned Neddyl block -8, TbMetRS inhib 2, HNF4A DNA FP 20, Rpn11 inh 86*, CSN deneddyl inh 30, PREPL inh 3, Rpn11 confirm 49*, MMP-2 counter-1 4 and Thrombin FP 30.
Cc1c2cc[n+](CCN3CCCCC3)cc2c(C)c2c1[nH]c1ccc(O)cc12 was read as Neddyl block -6, TbMetRS inhib 0, HNF4A DNA FP 49, Rpn11 inh 90*, CSN deneddyl inh 100*, Rpn11 confirm 69*, MMP-2 counter-1 42*, Thrombin FP 20, CSN deneddyl val -31, MMP-2 counter-2 93* and Thrombin counter 40*.
C[C@@H](NC(=O)[C@H]1O[C@@H](n2cnc3c(N)ncnc32)[C@H](O)[C@@H]1O)c1cccc2ccccc12 was read as Neddyl block 1, TbMetRS inhib 1, HNF4A DNA FP 2, Rpn11 inh -12 and CSN deneddyl inh 0.
Screening Cc1ccc(C)c(NC(=O)CN(C)C(=O)Cc2ccc(Cl)cc2Cl)c1 returned Neddyl block -6, TbMetRS inhib -1, HNF4A DNA FP 0, Rpn11 inh 16, CSN deneddyl inh 4 and PREPL inh 19.
Screening CC(C)C[C@H]1COc2cccc(N3CCSCC3)c2S(=O)(=O)N1 returned Neddyl block -3, TbMetRS inhib 0, HNF4A DNA FP -2 and CSN deneddyl inh -2.
`O=C(CN1C(=O)/C(=C/c2ccco2)SC1=S)Nc1ccc(C(=O)O)c(O)c1` gave Neddyl block 4, TbMetRS inhib 2, HNF4A DNA FP -14, Rpn11 inh 91*, CSN deneddyl inh 61*, PREPL inh -2, Rpn11 confirm 43*, MMP-2 counter-1 35, Thrombin FP 2, CSN deneddyl val 54*, MMP-2 counter-2 18* and Thrombin counter 30*.
O=C(CN1C(=O)/C(=C/c2ccco2)SC1=S)Nc1ccc(O)c(C(=O)O)c1 was read as Neddyl block 24, TbMetRS inhib 1, HNF4A DNA FP -28, Rpn11 inh 81*, CSN deneddyl inh 56*, PREPL inh -2, Rpn11 confirm 17, MMP-2 counter-1 10, Thrombin FP 9, CSN deneddyl val 57*, MMP-2 counter-2 21* and Thrombin counter 11.
`Nc1nnc(CC(=O)N/N=C/c2ccc(-c3ccccc3Cl)o2)s1` gave Neddyl block 1, TbMetRS inhib 3, HNF4A DNA FP 9, Rpn11 inh 22, CSN deneddyl inh 7 and PREPL inh 1.
`COCCN(C(=O)COC(=O)c1c(-c2ccccc2)noc1C)c1c(N)n(Cc2ccccc2)c(=O)[nH]c1=O` gave Neddyl block -3, TbMetRS inhib 0, HNF4A DNA FP 1, Rpn11 inh -1, CSN deneddyl inh 4 and PREPL inh 7.
`COc1ccc2cc(C(c3nnnn3Cc3ccccc3)N3CCCCCC3)c(=O)[nH]c2c1` (centres undefined) gave Neddyl block -8, TbMetRS inhib -2, HNF4A DNA FP -3, Rpn11 inh 2, CSN deneddyl inh 0 and PREPL inh 18.
`COc1ncnc2c1ncn2CCCN1CCN(C(=O)C2CC2)CC1` gave Neddyl block 7, TbMetRS inhib -1, HNF4A DNA FP -2, Rpn11 inh 1 and CSN deneddyl inh 0.
`Cc1ccc(-c2ccc(CN3C(C)C(=O)N(Cc4cn(Cc5ccco5)nn4)CCS3(=O)=O)cc2)cc1` (centres undefined) gave Neddyl block -4, TbMetRS inhib 0, HNF4A DNA FP -2, Rpn11 inh 4 and CSN deneddyl inh 1.
